Experiments:
[1] = molecular target: Human immunodeficiency virus type 1 integrase (Human immunodeficiency virus 1, UniProt Q7ZJM1); assay: Inhibition of HIV1 integrase strand transfer activity
[2] = Aqueous solubility of the compound; type: physicochemical
Method in brief: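 Aqueous solubility measured at pH 2.3, 6.1, 7.3 and 8.5, in µg/mL.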

[3] = Clearance in Sprague-Dawley rat at 1 mg/kg, iv after 4 hrs; type: ADME, organism-based; conditions: in vivo
Method in brief: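 Male Sprague-Dawley rats given 1 mpk IV in PEG400/ethanol (90:10); blood sampled at 5 and 30 min and 1, 2 and 4 h post-dose; clearance from plasma profile.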

Human immunodeficiency virus type 1 integrase, sequence (Q7ZJM1 whole entry): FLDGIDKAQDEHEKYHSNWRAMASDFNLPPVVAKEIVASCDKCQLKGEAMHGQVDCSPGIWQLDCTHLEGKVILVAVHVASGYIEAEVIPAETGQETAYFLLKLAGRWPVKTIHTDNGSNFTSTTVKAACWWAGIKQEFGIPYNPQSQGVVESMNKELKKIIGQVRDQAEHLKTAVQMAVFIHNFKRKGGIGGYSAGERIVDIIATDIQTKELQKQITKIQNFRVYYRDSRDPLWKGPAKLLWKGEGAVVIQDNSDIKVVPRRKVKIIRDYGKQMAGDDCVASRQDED

Row | SMILES | IC50 [1] | solubility [2] | clearance [3]
1 | CN(C)S(=O)(=O)c1cc(F)ccc1CNC(=O)c1nc2n(c(=O)c1O)CCCC21CCCC1 | 6 nM | ≤ 5 µg/mL | 
2 | CN(C)S(=O)(=O)c1c(CNC(=O)c2nc3n(c(=O)c2O)CCOC3(C)C)ccc(F)c1F | 10 nM |  | 62 mL/min/kg
3 | O=C(NCc1ccc(F)cc1)c1nc2n(c(=O)c1O)CCCC21CCCC1 | 3 nM | ≤ 5 µg/mL | 18 mL/min/kg
4 | CNC(=O)c1cc(F)ccc1CNC(=O)c1nc2n(c(=O)c1O)CCOC2(C)C | 11 nM |  | 22 mL/min/kg
